Results of several laboratories.
Converted amounts (≈) assume the structure as drawn.
CYP2B6: Cytochrome P450 2B6 (CYP2B6, Homo sapiens, UniProt P20813)

The EC50 of `c1ccc(Oc2ccc(Nc3ccc4ncc(OCC5CCNCC5)nc4c3)cc2)cc1` is reported as 20.9 µM (HeLa; cell growth or viability, XTT; 7 days).
`Cc1cc(S(=O)(=O)N[C@H]2CC[C@H](CN3CCN(c4ccc(C5CCC(=O)NC5=O)c(Cl)c4)CC3)CC2)ccc1Nc1ncc(C(F)(F)F)c(N2CCC[C@](C)(O)C2)n1` (some centres unmarked) gave a clearance of 15 mL/min/kg (rat, plasma; intravenous, 2 mg/kg).
`CCCCCCCCCCCCCCCCCC(=O)O` gave a CC50 of 90.6 µg/mL (≈ 318 µM) (HeLa; cell growth or viability, MTT; 48 h).
`Cc1cc(S(=O)(=O)NC2CC(N3CCN(CC4CCN(c5ccc(NC6CCC(=O)NC6=O)cc5C)CC4)CC3)C2)ccc1Nc1ncc(C(F)(F)F)c(N2CCC[C@](C)(O)C2)n1` (some centres unmarked) gave a clearance of 26 mL/min/kg (rat, plasma; intravenous, 2 mg/kg).
With `CC(C)n1ncc2c(C(=O)NCC3(C)CNC3)cc(C3CC3)nc21` the viability was 99.9% (HeLa; cell growth or viability, neutral red; 0.11 µM).
With `CSc1ccccc1C(=O)NCCn1cc(C(=O)NCc2cccc(C)n2)c(=O)c2cc3c(cc21)OC(F)(F)O3` the IC50 was > 100 µM (CYP2B6; enzyme activity, inhibitor; human, liver microsomes; 20 min, without NADPH, with preincubation).
For `OCc1ccc(-c2nn(Cc3ccccc3)c3ccccc23)o1`, the IC50 was 5.1 µM (CYP2B6; enzyme activity, inhibitor; human, liver microsomes).
For `C[C@H]1Oc2cc(cnc2N)-c2c(nn(C)c2C#N)CN(C)C(=O)c2ccc(F)cc21`, the CL/F was 50 mL/min/kg (male Sprague-Dawley rat, plasma; oral, 5 mg/kg, single dose).
For `CNS(=O)(=O)c1ccc(Nc2ncc(C(F)(F)F)c(N3CCC(C)(O)CC3)n2)c(C)c1`, the clearance was 52 mL/min/kg (rat, plasma; intravenous, 2 mg/kg).
`CC(C)[C@@H]1NC(=O)[C@@H](CCCCN)NC(=O)[C@H]([C@@H](C)O)NC(=O)[C@@H](CCCN)NC(=O)[C@H](Cc2ccccc2)NC(=O)[C@@H](Cc2ccccc2)NC1=O` gave a haemolysis of < 10% (haemolysis; human; 100 µM).
With `c1ccc(COc2ccc(Nc3ccc4ncc(OCC5CCNCC5)nc4c3)cc2)cc1` the EC50 was > 30 µM (HeLa; cell growth or viability, XTT; 7 days).
`CC(C)[C@@H]1NC(=O)[C@@H](CCCNC(=N)N)NC(=O)[C@H](C)NC(=O)[C@@H](CCCN)NC(=O)[C@H](Cc2ccccc2)NC(=O)[C@@H](Cc2ccccc2)NC1=O` has a haemolysis of < 10% (haemolysis; human; 100 µM).
For `Cc1cc(S(=O)(=O)N[C@]2(C)C[C@@H](N3CCN(CC4CCN(c5ccc6c(c5F)n(C)c(=O)n6C5CCC(=O)NC5=O)CC4)CC3)C2)ccc1Nc1ncc(C(F)(F)F)c(N2CCC[C@](C)(O)C2)n1` (some centres unmarked), the clearance was 62 mL/min/kg (rat, plasma; intravenous, 2 mg/kg).
For `CSc1ccccc1C(=O)NCCn1cc(C(=O)NCc2cccc(C)n2)c(=O)c2cc3c(cc21)OCO3`, the IC50 was > 100 µM (CYP2B6; enzyme activity, inhibitor; human, liver microsomes; 20 min, without NADPH, with preincubation).
